Measured values: ChEMBL document CHEMBL3259771, “Probing the aurone scaffold against Plasmodium falciparum: design, synthesis and antimalarial activity” (Eur J Med Chem, 2014)
Active and inactive are the calls of the source. No cut-off for these calls is given here.

Key:
Plasmodium falciparum [1] = experiment: Antiplasmodial activity against chloroquine-resistant ring stage Plasmodium falciparum W2 infected in human RBC after 48 hrs by flow cytometric analysis; assay type: functional, organism-based; conditions: W2, 48 h
Procedure, shortened: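 Ring-stage W2 parasites at 1% in human erythrocytes, synchronized with 5% sorbitol. Incubated with compound 48 h at 37 °C in RPMI-1640 with 25 mM HEPES pH 7.4, 10% heat-inactivated human serum (or 0.5% Albumax/2% human serum) and hypoxanthine, under 3% O₂/5% CO₂/[…]. Cells fixed in 2% formaldehyde, stained in PBS with NH₄Cl, 0.1% Triton X-100 and 1 nM YOYO-1, then counted by flow cytometry.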

HEK-293T = experiment: Cytotoxicity against HEK293T cells after 48 hrs by MTT assay; assay type: cell-based; conditions: Homo sapiens
[2] = Selectivity index, ratio of EC50 for HEK293T cells to IC50 for chloroquine-resistant ring stage Plasmodium falciparum W2; assay type: functional, HEK-293T
Plasmodium falciparum [3] = experiment: Inhibition of Plasmodium falciparum falcipain-2 up to 50 uM
[4] = Water-lipid distribution coefficient, log D of the compound at pH 7.4; assay type: physicochemical
[5] = Water-lipid distribution coefficient, log D of the compound at pH 5.2; assay type: physicochemical
[6] = Vacuolar accumulation ratio of the compound; assay type: ADME
Procedure, shortened: (§1)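 Calculated rather than measured. VAR: predicted trapping in acidic digestive vacuole from pH-dependent water/lipid distribution (log D). LAR: expected fraction concentrating in the vacuole's lipid component.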

[7] = Lipid accumulation ratio of the compound; assay type: physicochemical; procedure, shortened: as §1
[8] = Inhibition of hemozoin-like crystal formation up to 1 mM after 5 days; assay type: functional
Procedure, shortened: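 Hemozoin-like crystal stock suspension sonicated 3 min and diluted in fresh broth medium. Compounds in wells at 0–1000 final concentration after 0.22 filtration. Incubated at 37 °C, 5% CO₂, 5 days, then scored for presence or absence of crystal growth. Triplicate.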

Structure (SMILES) | IC50 (Plasmodium falciparum [1]) [µM] | EC50 (HEK-293T) [µM] | Selectivity Index [2] | inhibition (Plasmodium falciparum [3]) | logD [4] | logD [5] | Ratio [6] | Ratio [7] | inhibition [8]
O=Cc1ccc(-c2cccc(/C=C3\Oc4ccccc4C3=O)c2)cc1 | > 10 | > 100 | >10 | inactive | – | – | – | – | –
CN(C)c1ccc(/C=C2\Oc3cc(O)ccc3C2=O)cc1 | > 10 | > 100 | >10 | inactive | – | – | – | – | –
Cc1ccc(Oc2ccc(/C=C3\Oc4cc(O)ccc4C3=O)cc2)cc1 | 5.84 | 95 | >16 | inactive | – | – | – | – | –
COc1cccc2c1O/C(=C\c1ccc(F)cc1F)C2=O | > 10 | > 100 | >10 | inactive | – | – | – | – | –
O=C1/C(=C/c2ccccc2)Oc2cc(-c3ccccc3)ccc21 | > 10 | > 100 | >10 | inactive | – | – | – | – | –
O=C1/C(=C/c2ccccc2)Oc2c1ccc(O)c2CN1CCCCC1 | 1.18 | > 100 | >85 | – | 2.04 | -0.15 | 155 | 110 | inactive
O=C1/C(=C/c2ccc(-c3cnc4ccccc4c3)cc2)Oc2ccccc21 | 6.59 | > 100 | >15 | inactive | 5.16 | 5.08 | 1.19 | 144366 | –
O=C1/C(=C/c2ccc(Cc3ccccc3)cc2)Oc2ccccc21 | 7.34 | 87 | >12 | inactive | – | – | – | – | –
O=C1/C(=C/c2ccc(NCc3ccccc3)cc2)Oc2ccccc21 | 5 | > 100 | >20 | inactive | – | – | – | – | –
CN1CCN(Cc2c(O)ccc3c2O/C(=C\c2ccccc2)C3=O)CC1 | 4.01 | > 100 | >25 | – | 1.02 | -3.33 | 22589 | 10.6 | inactive
O=C1/C(=C/c2ccccc2)Oc2ccccc21 [(Z)-AURONE] | > 10 | > 100 | >10 | inactive | – | – | – | – | –
O=C1/C(=C/c2cccc(Cc3ccccc3)c2)Oc2ccccc21 | 2.31 | 71 | >31 | inactive | – | – | – | – | –
COc1cc(/C=C2\Oc3ccccc3C2=O)cc(OC)c1OC | > 10 | > 100 | >10 | inactive | – | – | – | – | –
O=C1/C(=C/c2ccc(Cl)cc2Cl)Oc2cc(O)ccc21 | > 10 | > 100 | >10 | inactive | – | – | – | – | –
O=C1/C(=C/c2cccc(-c3ccccc3)c2)Oc2ccccc21 | 5.21 | > 100 | >19 | inactive | – | – | – | – | –
O=C1/C(=C/c2ccc(F)cc2F)Oc2cc(O)ccc21 | > 10 | > 100 | >10 | inactive | – | – | – | – | –
O=C1/C(=C/c2ccc(Oc3ccc(Cl)cc3)cc2)Oc2cc(O)ccc21 | 9.88 | 12 | >1 | inactive | – | – | – | – | –
O=C1/C(=C/c2ccc(Br)cc2)Oc2ccccc21 | 3.21 | > 100 | >31 | inactive | – | – | – | – | –
O=C1/C(=C/c2ccc(-c3ccc(F)cc3)cc2)Oc2ccccc21 | > 10 | > 100 | >10 | inactive | – | – | – | – | –

Structure (SMILES) | IC50 (Plasmodium falciparum [1]) [µM] | EC50 (HEK-293T) [µM] | Selectivity Index [2] | inhibition (Plasmodium falciparum [3]) | logD [4] | logD [5] | Ratio [6] | Ratio [7] | inhibition [8]
O=Cc1ccc(-c2ccc(/C=C3\Oc4ccccc4C3=O)cc2)cc1 | > 10 | > 100 | >10 | inactive | – | – | – | – | –
CCN(CC)Cc1c(O)ccc2c1O/C(=C\c1ccccc1)C2=O | 3.47 | > 100 | >29 | – | 1.79 | -0.4 | 156 | 62 | inactive
O=C1/C(=C/c2ccc(-c3ccccc3)cc2)Oc2ccccc21 | > 10 | > 100 | >10 | inactive | – | – | – | – | –
COc1cc(/C=C2\Oc3cc(O)ccc3C2=O)cc(OC)c1OC | > 10 | > 100 | >10 | inactive | – | – | – | – | –
O=C1/C(=C/c2ccccc2)Oc2cc(O)ccc21 | > 10 | > 100 | >10 | inactive | – | – | – | – | –
O=C1/C(=C/c2ccc(Oc3ccc(Cl)cc3)cc2)Oc2ccccc21 | > 10 | > 100 | >10 | inactive | – | – | – | – | –
CN(C)c1ccc(/C=C2\Oc3ccccc3C2=O)cc1 | 7.99 | > 100 | >13 | inactive | – | – | – | – | –
O=C1/C(=C/c2cccc(Br)c2)Oc2ccccc21 | 4.7 | > 100 | >21 | inactive | – | – | – | – | –
O=C1/C(=C/c2ccc(F)cc2F)Oc2ccccc21 | > 10 | > 100 | >10 | inactive | – | – | – | – | –
O=C1/C(=C/c2cccc(-c3ccc(F)cc3)c2)Oc2ccccc21 | 4.41 | > 100 | >23 | inactive | – | – | – | – | –
O=C1/C(=C/c2ccccc2Br)Oc2ccccc21 | > 10 | > 100 | >10 | inactive | – | – | – | – | –
Cc1ccc(Oc2ccc(/C=C3\Oc4ccccc4C3=O)cc2)cc1 | > 10 | > 100 | >10 | inactive | – | – | – | – | –
O=C1/C(=C/c2ccc(-c3ccc(Cl)cc3)cc2)Oc2ccccc21 | > 10 | > 100 | >10 | inactive | – | – | – | – | –
O=C1/C(=C/c2ccc(Cl)cc2Cl)Oc2ccccc21 | > 10 | 68 | <6.8 | inactive | – | – | – | – | –
O=C1/C(=C/c2ccc(Nc3ccccc3)cc2)Oc2ccccc21 | 8.59 | > 100 | >12 | inactive | – | – | – | – | –
O=C1/C(=C/c2ccccc2)Oc2cc(-c3ccc(F)cc3)ccc21 | > 10 | > 100 | >10 | inactive | – | – | – | – | –
COc1cc(/C=C2\Oc3c(OC)cccc3C2=O)cc(OC)c1OC | > 10 | > 100 | >10 | inactive | – | – | – | – | –
COc1cccc2c1O/C(=C\c1ccccc1)C2=O | > 10 | > 100 | >10 | inactive | – | – | – | – | –
O=C1/C(=C/c2cccc(-c3ccc(Cl)cc3)c2)Oc2ccccc21 | > 10 | > 100 | >10 | inactive | – | – | – | – | –
